Measured values from ChEMBL document CHEMBL1134622, “Piperazine-based CCR5 antagonists as HIV-1 inhibitors. II. Discovery of 1-[(2,4-dimethyl-3-pyridinyl)carbonyl]-4- methyl-4-[3(S)-methyl-4-[1(S)-[4-(trifluoromethyl)phenyl]ethyl]-1-piperazinyl]- piperidine N1-oxide (Sch-350634), an orally bioavailable, potent CCR5 antagonist” (J Med Chem, 2001).
pIC50, pKi: −log10 of the molar value.

Key:
[1] = target: T1, C-C chemokine receptor type 5 (Homo sapiens, UniProt P51681); experiment: Binding affinity towards C-C chemokine receptor type 5
Procedure, shortened: (§1)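 CCR5 Ki in nM. Standard error 10%; assay-to-assay variability 2-3-fold.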

[2] = target: T1, C-C chemokine receptor type 5; experiment: Inhibitory activity against C-C chemokine receptor type 5; procedure, shortened: as §1
U-87 MG [3] = experiment: Inhibition of the entry of HIV-1 reporter virus (ADA) into U-87 cells; type: functional, cell-based, U-87MG ATCC; details: Homo sapiens
Procedure, shortened: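 Single-cycle infectivity assay in U-87 cells with HIV-1 reporter virus (ADA). IC50 is the concentration giving 50% inhibition of viral entry. 95% confidence limit within 1 log; intra-assay variation under 0.5 log.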

Rattus norvegicus = experiment: Pharmacokinetic characterization measured on oral blood levels in rat at 10 mg/kg (0-6 hr); type: ADME, organism-based; design: time < 6 hr, dose 10 mg/kg, route oral; details: in vivo
Procedure, shortened: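 Rats given compound orally at 10 mg/kg. Plasma concentrations followed over 6 h. Blood levels expressed as AUC (0-6 h) of the concentration-time plot, in ng/mL h.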

U-87 MG [4] = experiment: Inhibition of the entry of HIV-1 reporter virus (JrF1) into U-87 cells; type: functional, cell-based, U-87MG ATCC; details: Homo sapiens
Procedure, shortened: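 Entry of HIV-1 reporter virus (JrFl) into U-87 cells. IC50 is the concentration inhibiting entry by 50%. 95% confidence limit within 1 log; intra-assay variation under 0.5 log.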

[5] = Bioavailability in dog after oral administration.; type: ADME, organism-based, Canis lupus familiaris; details: in vivo, read-out: BA
Procedure, shortened: (§2)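 Beagle dogs and cynomolgus monkeys. IV dose 1 mg/kg. Oral dose 3 mg/kg in dog, 10 mg/kg in monkey. Plasma sampled over 0-24 h. […] Bioavailability is dose-corrected from oral vs iv AUC.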

[6] = Time required for the maximum plasma concentration in rat blood levels at 10 mg/kg; type: ADME, organism-based; design: dose 10 mg/kg
Cynomolgus monkey [7] = experiment: Area under concentration curve in cynomolgus monkey after iv administration; type: ADME, organism-based, Macaca fascicularis; details: in vivo; procedure, shortened: as §2
[8] = Bioavailability in monkey after oral administration.; type: ADME, organism-based; details: simiiformes, in vivo, read-out: BA; procedure, shortened: as §2
Canis familiaris [9] = experiment: Area under concentration curve in Beagle dogs after iv administration (0-24 hr); type: ADME, organism-based, Canis lupus familiaris; design: time < 24 hr, route intravenous; details: dog, in vivo; procedure, shortened: as §2
[10] = Maximum plasma concentration after oral administration in dog; type: ADME, organism-based, Canis lupus familiaris; design: route oral; procedure, shortened: as §2
[11] = Maximum plasma concentration after oral administration in monkey; type: ADME, organism-based; design: route oral; details: simiiformes; procedure, shortened: as §2
[12] = Plasma concentration after 0 hours of intravenous administration in dog; type: ADME, organism-based, Canis lupus familiaris; details: read-out: Co; procedure, shortened: as §2
[13] = target: T2, Muscarinic acetylcholine receptor M2 (Homo sapiens, UniProt P08172); experiment: Binding affinity against muscarinic acetylcholine receptor M2
T2 sequence (P08172 whole entry): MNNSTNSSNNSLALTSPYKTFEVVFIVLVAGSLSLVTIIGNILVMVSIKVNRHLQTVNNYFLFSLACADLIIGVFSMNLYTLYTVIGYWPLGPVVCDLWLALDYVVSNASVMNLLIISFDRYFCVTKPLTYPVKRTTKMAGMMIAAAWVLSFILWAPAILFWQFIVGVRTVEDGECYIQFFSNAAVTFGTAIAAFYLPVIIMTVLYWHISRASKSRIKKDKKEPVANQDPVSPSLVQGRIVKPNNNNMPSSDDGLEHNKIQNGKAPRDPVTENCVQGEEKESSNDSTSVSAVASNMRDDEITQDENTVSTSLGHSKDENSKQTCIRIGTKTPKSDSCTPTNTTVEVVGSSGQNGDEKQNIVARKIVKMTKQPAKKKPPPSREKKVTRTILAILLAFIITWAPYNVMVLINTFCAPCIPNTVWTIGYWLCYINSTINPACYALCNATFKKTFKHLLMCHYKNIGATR

[14] = target: T1, C-C chemokine receptor type 5; experiment: Binding affinity at C-C chemokine receptor type 5; procedure, shortened: as §1
Canis familiaris [15] = experiment: Area under concentration curve in Beagle dogs after oral administration (0-24 hr); type: ADME, organism-based, Canis lupus familiaris; design: time < 24 hr, route oral; details: dog, in vivo; procedure, shortened: as §2
[16] = Plasma concentration after 0 hours of intravenous administration in cunomolgus monkey; type: ADME, organism-based, Macaca fascicularis; details: cynomolgus monkey; procedure, shortened: as §2
Cynomolgus monkey [17] = experiment: Area under concentration curve in cynomolgus monkey after oral administration; type: ADME, organism-based, Macaca fascicularis; details: in vivo; procedure, shortened: as §2
[18] = Half life determined after iv administration to monkey; type: ADME, organism-based; details: simiiformes, in vivo; procedure, shortened: as §2
[19] = Plasma concentration after 6 hours of oral administration in rat; type: ADME, organism-based; details: read-out: C6h
[20] = Time required for the maximum plasma concentration in rat.; type: ADME, organism-based
[21] = Half life determined after iv administration to dog; type: ADME, organism-based, Canis lupus familiaris; details: in vivo; procedure, shortened: as §2

T1 sequence (P51681 whole entry): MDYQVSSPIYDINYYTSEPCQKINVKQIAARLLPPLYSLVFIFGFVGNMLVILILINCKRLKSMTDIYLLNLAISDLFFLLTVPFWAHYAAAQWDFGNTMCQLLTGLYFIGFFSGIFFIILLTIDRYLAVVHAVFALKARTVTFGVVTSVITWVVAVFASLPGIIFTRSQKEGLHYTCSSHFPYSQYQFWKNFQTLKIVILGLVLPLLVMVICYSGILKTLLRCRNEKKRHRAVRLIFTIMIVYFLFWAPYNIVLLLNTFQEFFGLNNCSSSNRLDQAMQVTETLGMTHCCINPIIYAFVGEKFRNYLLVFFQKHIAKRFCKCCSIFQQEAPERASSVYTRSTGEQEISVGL

SMILES	pKi [1]	pIC50 (U-87 MG [3])	AUC (Rattus norvegicus) [µg·h/mL]	further results
Cc1cccc(C)c1C(=O)N1CCC(N2CCN([C@@H](C)c3ccc(Br)cc3)[C@@H](C)C2)CC1	7.64	–	–	pIC50 [2]: 8.22
Cc1cccc(C)c1C(=O)N1CCC(C)(N2CCN([C@@H](C)c3ccc(S(C)(=O)=O)cc3)[C@@H](C)C2)CC1	8.52	9.30	–	–
Cc1cccc(C)c1C(=O)N1CCC(C)(N2CCN([C@@H](C)c3ccc(C(F)(F)F)cc3)[C@@H](C)C2)CC1	9.00	9.40	0.922	–
Cc1cccc(C)c1C(=O)N1CCC(N2CCN([C@@H](C)c3ccc(I)cc3)[C@@H](C)C2)CC1	7.70	–	–	pIC50 (U-87 MG [4]): 8.15
C[C@H]1CN(C2(C)CCN(C(=O)c3c(N)cccc3Cl)CC2)CCN1[C@@H](C)c1ccc(C(F)(F)F)cc1	8.30	8.92	1.87	–
Cc1cccc(C)c1C(=O)N1CCC(N2CCN(Cc3ccc(I)cc3)CC2)CC1	6.36	–	–	–
Cc1cccc(C)c1C(=O)N1CCC(N2CCN(Cc3ccc(I)cc3)[C@@H](C)C2)CC1	7.52	–	–	–
Cc1cccc(C)c1C(=O)N1CCC(C)(N2CCN(Cc3ccc(I)cc3)[C@@H](C)C2)CC1	8.10	–	–	pIC50 (U-87 MG [4]): 8.57
Cc1ccnc(C)c1C(=O)N1CCC(C)(N2CCN([C@@H](C)c3ccc(C(F)(F)F)cc3)[C@@H](C)C2)CC1	–	9.30	3.91	bioavailability [5]: 33%; Tmax [6]: 1.5 h; AUC (Cynomolgus monkey [7]): 0.996 µg·h/mL; bioavailability [8]: 27.5%; AUC (Canis familiaris [9]): 1.61 µg·h/mL; Cmax [10]: 0.226 µg/mL; Cmax [11]: 0.281 µg/mL; concentration at 0 h [12]: 0.346 µg/mL; pKi [13]: 5.60; pKi [14]: 8.64; AUC (Canis familiaris [15]): 1.58 µg·h/mL; C0 at 0 h [16]: 0.39 µg/mL; AUC (Cynomolgus monkey [17]): 2.74 µg·h/mL
Cc1cccc(C)c1C(=O)N1CCC(N2CCN([C@@H](C)c3ccccc3)[C@@H](C)C2)CC1	6.56	–	–	–
Cc1cccc(O)c1C(=O)N1CCC(C)(N2CCN([C@@H](C)c3ccc(C(F)(F)F)cc3)[C@@H](C)C2)CC1	8.30	8.49	2.54	–

Further lines, with some results ahead:

pKi [1]	pIC50 (U-87 MG [3])	AUC (Rattus norvegicus) [µg·h/mL]	SMILES	further results
8.30	9.00	0.822	Cc1cccc(C)c1C(=O)N1CCC(C)(N2CCN([C@@H](C)c3ccc(I)cc3)[C@@H](C)C2)CC1	–
7.82	8.40	0.384	Cc1cccc(O)c1C(=O)N1CCC(C)(N2CCN([C@@H](C)c3ccc(S(C)(=O)=O)cc3)[C@@H](C)C2)CC1	–
7.92	8.70	1.98	C[C@H]1CN(C2(C)CCN(C(=O)c3c(N)cccc3Cl)CC2)CCN1[C@@H](C)c1ccc(I)cc1	–
8.15	9.00	2.81	Cc1cccc(O)c1C(=O)N1CCC(C)(N2CCN([C@@H](C)c3ccc(I)cc3)[C@@H](C)C2)CC1	–
8.30	9.10	0.447	C[C@H]1CN(C2(C)CCN(C(=O)c3c(N)cccc3Cl)CC2)CCN1[C@@H](C)c1ccc(S(C)(=O)=O)cc1	–
7.21	–	–	Cc1cccc(C)c1C(=O)N1CCC(C)(N2CCN(Cc3ccc(I)cc3)CC2)CC1	–
–	9.00	9.24	Cc1cc[n+]([O-])c(C)c1C(=O)N1CCC(C)(N2CCN([C@@H](C)c3ccc(C(F)(F)F)cc3)[C@@H](C)C2)CC1	bioavailability [5]: 65%; half-life [18]: 4 h; concentration at 6 h [19]: 1.3 µg/mL; AUC (Cynomolgus monkey [7]): 2.61 µg·h/mL; bioavailability [8]: 59%; AUC (Canis familiaris [9]): 3.24 µg·h/mL; Tmax [20]: 2.5 h; Cmax [10]: 0.69 µg/mL; half-life [21]: 6 h; Cmax [11]: 1.42 µg/mL; pKi [13]: 6.60; pKi [14]: 8.15; AUC (Canis familiaris [15]): 6.29 µg·h/mL; AUC (Cynomolgus monkey [17]): 15.4 µg·h/mL
